In publication PMC8360206 (Cancer, 2021):
Read-outs that look alike come from different tables or passages of the source.

Tests used:
[1] = tested on: patients with R/R AML; conditions: OTX015 monotherapy ref 10; cited from earlier work
[2] = tested on: DCXR, HEXIM1, CD93, MYC, BCL2, PUMA, BIM gene expression in peripheral blood; assay type: in vivo, human; conditions: for pharmacodynamic effects (gene modulation) vs dose and drug exposure: peripheral blood, correlation with Cmax, P < .05
Summary of the method: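 Whole blood was drawn before and 6 h after the C1D1 monotherapy dose. RNA from it underwent whole-transcriptome sequencing, and marker expression was given as percent change from baseline. Linear regression related C1D1 plasma Cmax to biomarker change.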

[3] = tested on: patients with relapsed/refractory solid tumors; conditions: cited from earlier work
[4] = tested on: patients with relapsed/refractory AML; experiment: Safety: treatment‐emergent adverse events and DLTs; assay type: in vivo, human
Summary of the method: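 3 + 3 dose escalation, daily dosing in 28-day cycles. Monotherapy was 1.5, 2.0 or 2.5 mg. TEAEs (first dose to 30 days post-discontinuation) were graded by NCI CTCAE v4.03 in all patients given ≥1 dose.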

[5] = Plasma mivebresib pharmacokinetics; assay type: in vivo, human
[6] = tested on: relapsed/refractory acute myeloid leukemia; experiment: Clinical activity: IWG response, bone marrow blast change, PFS, OS; assay type: in vivo, human
Summary of the method: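 Adults (≥18 y) with relapsed/refractory AML got the test compound daily in 28-day cycles at 1.5, 2.0 or 2.5 mg as monotherapy. Response followed revised IWG AML criteria, comparing baseline bone marrow with at least 1 on-treatment marrow sample. Marrow was sampled at screening, C2D1 and as clinically indicated. Patients without a postbaseline sample were not evaluable. PFS and OS were summarised descriptively.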

[7] = PB, 6 hours after MIV‐mono administration, P < .001
[8] = MIV‐mono n = 19, started MIV‐Ven n = 25
[9] = started arms (mono n = 19, combination n = 25)

Cc1sc2c(c1C)C(c1ccc(Cl)cc1)=N[C@@H](CC(=O)Nc1ccc(O)cc1)c1nnc(C)n1-2 [OTX015]
rate of diarrhea [1]: 34%
rate of nausea [1]: 22%
rate of vomiting [1]: 7%

CCS(=O)(=O)Nc1ccc(Oc2ccc(F)cc2F)c(-c2cn(C)c(=O)c3[nH]ccc23)c1 [mivebresib]
BIM (proapoptotic gene) expression ([2]; 6 hours after MIV‐mono, P < .0005, data not shown): increased
BCL2 (antiapoptotic gene) expression ([2]; 6 hours after MIV‐mono, P < .01, data not shown): inhibited
PUMA (proapoptotic gene) expression ([2]; 6 hours after MIV‐mono, P < .064, data not shown): increased
CD93 expression [2, 7]: decrease
DCXR gene expression [2, 7]: increase
HEXIM1 gene expression [2, 7]: increase
MYC expression ([2]; PB, 6 hours after MIV‐mono administration, P < .083): decrease
pharmacodynamic effects (gene modulation) vs dose and drug exposure [2]: proportional to dose and drug exposure
pharmacodynamic effects (gene modulation) vs dose and drug exposure ([2]; listed as MIV‐mono): dose‐dependent
solid tumor recommended phase 2 dose [3]: 1.5 mg daily
anemia, grade ≥3 mivebresib‐related TEAE ([4]; MIV‐mono n = 19): 26%
decreased appetite, TEAE frequency ([4]; MIV‐mono n = 19): 58%
decreased appetite, grade ≥3 ([4]; MIV‐mono n = 19): 11%
diarrhea, grade ≥3 ([4]; MIV‐mono n = 19): no grade ≥3
fatigue, TEAE frequency ([4]; MIV‐mono n = 19): 68%
fatigue, grade ≥3 ([4]; MIV‐mono n = 19): 21%
nausea, grade ≥3 ([4]; MIV‐mono n = 19): 5%
pneumonia, serious TEAE ([4]; MIV‐mono n = 19): 16%
AML progression (AML), serious TEAE [4, 8]: 16%
decreased appetite, mivebresib‐related TEAE [4, 8]: 42%
diarrhea, mivebresib‐related TEAE [4, 8]: 42%
dysgeusia, mivebresib‐related TEAE [4, 8]: 74%
febrile neutropenia, serious TEAE [4, 8]: 16%
grade ≥3 mivebresib‐related TEAEs, patients [4, 8]: 68%
serious adverse events (serious TEAEs regardless of relatedness), patients [4, 8]: 74%
thrombocytopenia, grade ≥3 mivebresib‐related TEAE [4, 8]: 32%
dose‐limiting toxicities (DLTs) ([4]; first 4 weeks, all dose levels): No DLTs occurred
ALT increased, AE related to mivebresib [4, 9]: 1 (5) No. of Patients (%)
AST increased, AE related to mivebresib [4, 9]: 0 (0) No. of Patients (%)
Anemia, AE related to mivebresib [4, 9]: 7 (37) No. of Patients (%)
Anemia, TEAE [4, 9]: 13 (68) No. of Patients (%)
Any TEAEs [4, 9]: 19 (100) No. of Patients (%)
Cough, TEAE [4, 9]: 6 (32) No. of Patients (%)
Decreased appetite, AE related to mivebresib [4, 9]: 8 (42) No. of Patients (%)
Decreased appetite, TEAE [4, 9]: 11 (58) No. of Patients (%)
Diarrhea, AE related to mivebresib [4, 9]: 8 (42) No. of Patients (%)
Diarrhea, TEAE [4, 9]: 9 (47) No. of Patients (%)
Dry mouth, AE related to mivebresib [4, 9]: 2 (11) No. of Patients (%)
Dysgeusia, AE related to mivebresib [4, 9]: 14 (74) No. of Patients (%)
Dysgeusia, TEAE [4, 9]: 15 (79) No. of Patients (%)
Dyspnea, TEAE [4, 9]: 6 (32) No. of Patients (%)
Epistaxis, AE related to mivebresib [4, 9]: 3 (16) No. of Patients (%)
Epistaxis, TEAE [4, 9]: 4 (21) No. of Patients (%)
Fatigue, AE related to mivebresib [4, 9]: 7 (37) No. of Patients (%)
Fatigue, TEAE [4, 9]: 13 (68) No. of Patients (%)
Febrile neutropenia, AE related to mivebresib [4, 9]: 0 (0) No. of Patients (%)
Febrile neutropenia, TEAE [4, 9]: 7 (37) No. of Patients (%)
Headache, AE related to mivebresib [4, 9]: 0 (0) No. of Patients (%)
Hyperbilirubinemia, TEAE [4, 9]: 6 (32) No. of Patients (%)
Hypokalemia, TEAE [4, 9]: 3 (16) No. of Patients (%)
Hypomagnesemia, TEAE [4, 9]: 2 (11) No. of Patients (%)
Muscular weakness, TEAE [4, 9]: 7 (37) No. of Patients (%)
Nausea, AE related to mivebresib [4, 9]: 7 (37) No. of Patients (%)
Nausea, TEAE [4, 9]: 9 (47) No. of Patients (%)
Neutrophil count decreased, AE related to mivebresib [4, 9]: 2 (11) No. of Patients (%)
Platelet count decreased, AE related to mivebresib [4, 9]: 2 (11) No. of Patients (%)
Stomatitis, AE related to mivebresib [4, 9]: 1 (5) No. of Patients (%)
Thrombocytopenia, AE related to mivebresib [4, 9]: 7 (37) No. of Patients (%)
Thrombocytopenia, TEAE [4, 9]: 10 (53) No. of Patients (%)
Vomiting, AE related to mivebresib [4, 9]: 5 (26) No. of Patients (%)
Vomiting, TEAE [4, 9]: 6 (32) No. of Patients (%)
WBC count decreased, AE related to mivebresib [4, 9]: 1 (5) No. of Patients (%)
Weight decreased, AE related to mivebresib [4, 9]: 2 (11) No. of Patients (%)
patients with an AE leading to discontinuation ([4]; whole study, MIV‐mono and MIV‐Ven): Seventeen
steady‐state accumulation ratio ([5]; AUC0‐24 on C1D8 versus C1D1, daily dosing): approximately 2 fold
dose proportionality of PK ([5]; dose‐normalized C1D8 Cmax and AUC24 over the studied dosing range): approximately dose proportional
half-life ([5]; human, plasma, oral): 16.4 h
effect of venetoclax coadministration on mivebresib PK ([5]; monotherapy vs combination cohorts): no effect
response: CRi ([6]; 19 patients who received MIV‐mono): 5%
median OS ([6]; MIV‐mono 1.5 mg): 15.7 weeks
median PFS ([6]; MIV‐mono 1.5 mg): 7.2 weeks
median OS ([6]; MIV‐mono 2.0 mg): 22.0 weeks
median PFS ([6]; MIV‐mono 2.0 mg): 13.9 weeks
median OS ([6]; MIV‐mono 2.5 mg): 12.6 weeks
median PFS ([6]; MIV‐mono 2.5 mg): 10.6 weeks
patients with FLT3 and NPM1 co‐occurrence who responded / had a reduction in BM blasts ([6]; MIV‐mono 3 patients, MIV‐Ven 4 patients): None
response: CRi ([6]; MIV‐mono group): 1 patient
patients with measurable reduction in BM blasts ([6]; assessable patients: 16 MIV‐mono, 15 only MIV‐Ven): 44%
Best IWG response: Aplasia [6, 9]: 0 (0) No. of Patients (%)
Best IWG response: CR [6, 9]: 0 (0) No. of Patients (%)
Best IWG response: CRi [6, 9]: 1 (5) No. of Patients (%)
Best IWG response: MLFS [6, 9]: 0 (0) No. of Patients (%)
Best IWG response: PR [6, 9]: 0 (0) No. of Patients (%)
Best IWG response: Resistant disease [6, 9]: 15 (79) No. of Patients (%)
Best IWG response: Unknown: Not assessable or insufficient data [6, 9]: 3 (16) No. of Patients (%)
